ChEMBL document CHEMBL1133101, “7-Methyl-6,7,8,9,14,15-hexahydro-5H-benz[d]indolo[2,3-g]azecine: a new heterocyclic system and a new lead compound for dopamine receptor antagonists” (J Med Chem, 2000)

How the values were obtained:
[1] = molecular target: Angiotensin II receptor (Homo sapiens) (UniProt P30556+P50052); experiment: Percent decrease of Angiotensin II receptor binding; type: protein assay; parameters: concentration or dose not given beside the values
How it was run: (§1)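 Preliminary screen of receptors isolated from rat or pig tissues, run with minor changes to standard procedures. Each compound was tested at a single fixed concentration for each receptor. The read-out was the percent decrease in binding of the named radioligand.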

[2] = molecular target: Glutamate [NMDA] receptor (Homo sapiens) (UniProt Q05586+Q12879+Q13224+O15399+O60391+Q14957+Q8TCU5); experiment: Percent decrease of N-methyl-D-aspartate glutamate receptor binding using MK-801; type: protein-complex assay; parameters: concentration or dose not given beside the values; how it was run: as §1
[3] = % Decrease of adenosine carrier-receptor -bound radioactivity using NBTI as a radioligand.; parameters: concentration or dose not given beside the values; how it was run: as §1
[4] = molecular target: Glutamate receptor ionotropic AMPA (Homo sapiens) (UniProt P48058+P42263+P42262+P42261); experiment: Percent decrease of Quisqualate receptor binding using AMPA; type: protein-complex assay; parameters: scale not given: the % may be the effect or the level left; how it was run: as §1
[5] = % Decrease of Phorbol Diester Receptor -bound radioactivity using PDBU as a radioligand.; parameters: scale not given: the % may be the effect or the level left; how it was run: as §1
[6] = molecular target: Neuronal acetylcholine receptor (Rattus norvegicus) (UniProt P04757+P09483+P12389+P12390+P12392+P43144+Q9JLB5+P12391+P43143+P20420+Q05941); experiment: % Decrease of Nicotinic acetylcholine receptor-bound radioactivity using cytisine as a radioligand.; type: protein-complex assay; parameters: scale not given: the % may be the effect or the level left; how it was run: as §1
[7] = molecular target: T1, Adrenergic receptor alpha-1 (Homo sapiens, UniProt P35348+P25100+P35368); experiment: Binding affinity against Alpha-1 adrenergic receptor; type: protein assay
T1 sequence (P35348 whole entry): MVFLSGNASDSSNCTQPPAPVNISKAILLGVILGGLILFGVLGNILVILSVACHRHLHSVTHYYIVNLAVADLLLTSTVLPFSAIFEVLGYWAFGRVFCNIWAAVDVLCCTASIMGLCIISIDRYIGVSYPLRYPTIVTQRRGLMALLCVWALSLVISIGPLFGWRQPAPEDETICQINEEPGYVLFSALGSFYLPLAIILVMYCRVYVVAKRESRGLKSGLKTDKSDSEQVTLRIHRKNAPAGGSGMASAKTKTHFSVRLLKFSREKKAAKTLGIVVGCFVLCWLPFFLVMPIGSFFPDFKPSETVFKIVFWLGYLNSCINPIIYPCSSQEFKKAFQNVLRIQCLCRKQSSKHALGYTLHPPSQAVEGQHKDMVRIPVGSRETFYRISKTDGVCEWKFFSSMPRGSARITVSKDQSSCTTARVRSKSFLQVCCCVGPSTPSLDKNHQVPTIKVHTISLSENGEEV
T1 sequence (P25100 whole entry): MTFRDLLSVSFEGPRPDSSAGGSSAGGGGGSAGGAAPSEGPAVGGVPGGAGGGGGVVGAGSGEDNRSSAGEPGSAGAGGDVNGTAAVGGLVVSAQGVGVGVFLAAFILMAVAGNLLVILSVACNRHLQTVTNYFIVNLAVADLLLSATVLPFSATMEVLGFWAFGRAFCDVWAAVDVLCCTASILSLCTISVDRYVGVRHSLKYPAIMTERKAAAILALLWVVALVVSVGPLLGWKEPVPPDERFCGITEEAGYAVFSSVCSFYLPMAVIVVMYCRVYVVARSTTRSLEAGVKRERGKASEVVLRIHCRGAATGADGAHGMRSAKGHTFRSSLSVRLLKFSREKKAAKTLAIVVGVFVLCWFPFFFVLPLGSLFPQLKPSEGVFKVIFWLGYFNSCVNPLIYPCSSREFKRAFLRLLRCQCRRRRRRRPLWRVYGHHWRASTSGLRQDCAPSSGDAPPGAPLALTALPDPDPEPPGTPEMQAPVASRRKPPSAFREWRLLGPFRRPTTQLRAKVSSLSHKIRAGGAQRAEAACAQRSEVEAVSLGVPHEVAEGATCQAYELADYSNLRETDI
T1 sequence (P35368 whole entry): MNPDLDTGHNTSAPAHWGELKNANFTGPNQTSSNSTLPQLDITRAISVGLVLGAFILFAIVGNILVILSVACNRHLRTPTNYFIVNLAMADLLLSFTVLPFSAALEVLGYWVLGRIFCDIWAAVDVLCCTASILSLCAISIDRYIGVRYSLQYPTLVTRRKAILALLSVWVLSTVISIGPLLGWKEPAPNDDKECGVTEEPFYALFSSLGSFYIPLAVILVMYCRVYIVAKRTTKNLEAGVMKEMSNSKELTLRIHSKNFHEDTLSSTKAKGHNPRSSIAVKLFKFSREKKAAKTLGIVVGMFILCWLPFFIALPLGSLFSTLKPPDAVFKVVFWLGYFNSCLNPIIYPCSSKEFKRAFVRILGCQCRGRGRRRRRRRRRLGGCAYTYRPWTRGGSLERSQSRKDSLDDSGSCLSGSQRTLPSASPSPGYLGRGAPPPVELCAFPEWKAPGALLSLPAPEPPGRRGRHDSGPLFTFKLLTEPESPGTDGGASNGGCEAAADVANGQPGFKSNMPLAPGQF

[8] = molecular target: Serotonin 2 (5-HT2) receptor (Rattus norvegicus) (UniProt P30994+P08909+P14842); experiment: Percent decrease in 5-hydroxytryptamine 2 receptor binding using ketanserin; type: protein assay; parameters: scale not given: the % may be the effect or the level left; how it was run: as §1
[9] = molecular target: T2, 5-hydroxytryptamine receptor 1A (Homo sapiens) (UniProt P08908); experiment: Percent decrease in 5-hydroxytryptamine 1A receptor binding using 8-OH-DPAT; parameters: concentration or dose not given beside the values; how it was run: as §1
T2 sequence (whole entry): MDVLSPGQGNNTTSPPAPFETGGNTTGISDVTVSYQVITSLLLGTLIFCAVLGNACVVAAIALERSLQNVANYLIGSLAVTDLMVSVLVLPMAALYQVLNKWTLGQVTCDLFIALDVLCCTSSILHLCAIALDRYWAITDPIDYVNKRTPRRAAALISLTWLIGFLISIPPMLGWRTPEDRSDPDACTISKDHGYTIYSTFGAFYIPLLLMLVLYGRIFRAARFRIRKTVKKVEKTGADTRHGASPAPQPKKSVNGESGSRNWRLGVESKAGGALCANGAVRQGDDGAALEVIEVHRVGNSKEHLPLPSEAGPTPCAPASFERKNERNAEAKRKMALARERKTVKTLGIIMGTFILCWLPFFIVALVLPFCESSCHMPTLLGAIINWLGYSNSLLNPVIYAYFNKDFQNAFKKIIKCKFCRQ

[10] = molecular target: D(2) dopamine receptor (Rattus norvegicus) (UniProt P61169); experiment: Percent decrease in Dopamine receptor D2 binding using spiperone; parameters: scale not given: the % may be the effect or the level left; how it was run: as §1
[11] = molecular target: Sodium-dependent serotonin transporter (Homo sapiens) (UniProt P31645); experiment: % Decrease of 5-HT carrier-receptor -bound radioactivity using paroxetine as a radioligand.; parameters: concentration or dose not given beside the values; how it was run: as §1
[12] = molecular target: GABA-A receptor; anion channel (Homo sapiens) (UniProt P14867+P47870+P18507+P28472+P48169+Q99928+Q9UN88+P34903+O00591+O14764+Q8N1C3+P18505+P78334+P47869+P31644+Q16445); experiment: Displacement of muscimol from GABA-A receptor; type: protein-complex assay; how it was run: as §1
[13] = Percent decrease of Endothelin receptor binding using [125I]sarafotoxin; parameters: concentration or dose not given beside the values
[14] = Percent decrease in Bradykinin receptor binding; parameters: concentration or dose not given beside the values; how it was run: as §1
[15] = molecular target: Sulfonylurea receptors; K-ATP channels (Homo sapiens) (UniProt Q14654+O60706+Q09428+Q15842); experiment: Percent inhibition of glibenclamide binding to K+ channel; type: protein-complex assay; parameters: concentration or dose not given beside the values; how it was run: as §1
Chain of Sulfonylurea receptors; K-ATP channels (Homo sapiens) (O60706 whole entry, looked up): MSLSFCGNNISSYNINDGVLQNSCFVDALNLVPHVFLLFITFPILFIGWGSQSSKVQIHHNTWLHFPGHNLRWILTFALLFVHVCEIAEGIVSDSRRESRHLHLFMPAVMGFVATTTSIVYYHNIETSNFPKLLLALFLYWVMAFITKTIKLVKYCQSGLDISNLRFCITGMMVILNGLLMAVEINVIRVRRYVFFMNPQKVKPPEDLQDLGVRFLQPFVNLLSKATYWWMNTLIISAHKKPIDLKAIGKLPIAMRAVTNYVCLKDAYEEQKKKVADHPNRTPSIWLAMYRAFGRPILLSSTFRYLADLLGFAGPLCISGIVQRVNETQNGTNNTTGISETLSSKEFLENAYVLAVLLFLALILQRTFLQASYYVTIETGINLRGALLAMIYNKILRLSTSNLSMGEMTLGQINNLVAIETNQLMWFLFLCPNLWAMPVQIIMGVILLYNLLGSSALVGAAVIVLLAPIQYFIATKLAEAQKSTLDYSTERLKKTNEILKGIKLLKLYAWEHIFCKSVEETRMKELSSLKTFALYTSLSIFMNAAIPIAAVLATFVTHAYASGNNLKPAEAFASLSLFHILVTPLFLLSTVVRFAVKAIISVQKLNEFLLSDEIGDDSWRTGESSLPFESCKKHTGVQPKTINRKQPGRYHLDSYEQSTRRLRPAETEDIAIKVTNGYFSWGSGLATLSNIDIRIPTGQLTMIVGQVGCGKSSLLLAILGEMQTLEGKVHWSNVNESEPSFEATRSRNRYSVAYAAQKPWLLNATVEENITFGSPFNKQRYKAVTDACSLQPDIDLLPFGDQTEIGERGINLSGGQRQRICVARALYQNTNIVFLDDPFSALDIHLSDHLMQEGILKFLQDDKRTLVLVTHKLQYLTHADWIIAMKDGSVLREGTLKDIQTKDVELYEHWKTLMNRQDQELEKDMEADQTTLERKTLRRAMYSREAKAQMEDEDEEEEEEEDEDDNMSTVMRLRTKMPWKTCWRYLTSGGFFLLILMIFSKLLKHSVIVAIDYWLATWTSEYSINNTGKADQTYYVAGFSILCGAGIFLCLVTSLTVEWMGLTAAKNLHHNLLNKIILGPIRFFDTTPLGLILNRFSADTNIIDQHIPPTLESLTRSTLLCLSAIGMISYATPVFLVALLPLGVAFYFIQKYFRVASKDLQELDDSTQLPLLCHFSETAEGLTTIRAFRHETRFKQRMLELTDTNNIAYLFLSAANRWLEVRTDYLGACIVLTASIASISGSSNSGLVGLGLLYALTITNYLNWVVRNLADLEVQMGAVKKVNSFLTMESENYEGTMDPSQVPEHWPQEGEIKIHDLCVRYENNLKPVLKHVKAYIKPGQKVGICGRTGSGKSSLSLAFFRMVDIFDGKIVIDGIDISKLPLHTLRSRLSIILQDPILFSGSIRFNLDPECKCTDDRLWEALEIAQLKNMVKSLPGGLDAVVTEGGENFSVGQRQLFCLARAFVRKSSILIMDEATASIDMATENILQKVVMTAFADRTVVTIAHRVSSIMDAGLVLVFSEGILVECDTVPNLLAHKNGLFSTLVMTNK
Chain of Sulfonylurea receptors; K-ATP channels (Homo sapiens) (Q09428 whole entry, looked up): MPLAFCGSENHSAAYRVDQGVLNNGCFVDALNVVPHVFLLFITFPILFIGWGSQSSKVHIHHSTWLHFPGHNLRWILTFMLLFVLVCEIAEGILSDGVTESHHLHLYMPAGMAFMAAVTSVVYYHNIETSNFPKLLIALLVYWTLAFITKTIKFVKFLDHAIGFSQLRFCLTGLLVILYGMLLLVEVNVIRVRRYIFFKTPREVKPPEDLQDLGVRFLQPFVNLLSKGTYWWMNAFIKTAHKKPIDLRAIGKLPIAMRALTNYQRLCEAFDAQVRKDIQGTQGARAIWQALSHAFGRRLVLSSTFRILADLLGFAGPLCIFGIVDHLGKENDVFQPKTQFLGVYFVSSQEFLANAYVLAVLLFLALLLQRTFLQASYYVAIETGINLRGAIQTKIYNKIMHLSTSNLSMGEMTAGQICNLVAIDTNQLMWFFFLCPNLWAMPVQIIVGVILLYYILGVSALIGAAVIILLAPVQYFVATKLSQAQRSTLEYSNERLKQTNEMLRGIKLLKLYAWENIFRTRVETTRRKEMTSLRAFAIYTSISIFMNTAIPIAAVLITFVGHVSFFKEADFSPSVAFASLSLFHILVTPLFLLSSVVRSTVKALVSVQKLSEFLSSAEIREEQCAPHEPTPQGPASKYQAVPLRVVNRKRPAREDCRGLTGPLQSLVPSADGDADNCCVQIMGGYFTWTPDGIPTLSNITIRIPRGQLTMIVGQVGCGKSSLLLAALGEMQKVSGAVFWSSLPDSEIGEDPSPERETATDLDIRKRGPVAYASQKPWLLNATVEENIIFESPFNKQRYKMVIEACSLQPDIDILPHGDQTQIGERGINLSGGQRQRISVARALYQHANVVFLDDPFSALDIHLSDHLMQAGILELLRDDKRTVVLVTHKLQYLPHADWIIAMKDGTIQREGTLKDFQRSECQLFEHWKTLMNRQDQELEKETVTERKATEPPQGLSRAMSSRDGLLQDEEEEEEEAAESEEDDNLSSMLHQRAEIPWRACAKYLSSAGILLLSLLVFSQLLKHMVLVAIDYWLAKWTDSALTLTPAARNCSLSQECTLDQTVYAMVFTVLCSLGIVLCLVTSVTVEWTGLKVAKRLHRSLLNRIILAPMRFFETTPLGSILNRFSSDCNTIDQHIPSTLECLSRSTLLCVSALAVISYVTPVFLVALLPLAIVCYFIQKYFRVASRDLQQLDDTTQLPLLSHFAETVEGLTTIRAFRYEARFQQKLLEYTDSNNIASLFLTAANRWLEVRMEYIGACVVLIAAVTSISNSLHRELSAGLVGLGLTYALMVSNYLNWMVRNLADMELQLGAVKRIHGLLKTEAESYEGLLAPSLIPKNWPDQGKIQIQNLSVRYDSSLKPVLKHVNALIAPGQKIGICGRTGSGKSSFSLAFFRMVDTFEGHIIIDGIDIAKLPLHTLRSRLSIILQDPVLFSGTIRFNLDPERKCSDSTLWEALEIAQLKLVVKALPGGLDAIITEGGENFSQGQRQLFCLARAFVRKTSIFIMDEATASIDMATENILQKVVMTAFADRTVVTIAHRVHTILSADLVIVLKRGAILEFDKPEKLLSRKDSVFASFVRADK
Chain of Sulfonylurea receptors; K-ATP channels (Homo sapiens) (Q14654 whole entry, looked up): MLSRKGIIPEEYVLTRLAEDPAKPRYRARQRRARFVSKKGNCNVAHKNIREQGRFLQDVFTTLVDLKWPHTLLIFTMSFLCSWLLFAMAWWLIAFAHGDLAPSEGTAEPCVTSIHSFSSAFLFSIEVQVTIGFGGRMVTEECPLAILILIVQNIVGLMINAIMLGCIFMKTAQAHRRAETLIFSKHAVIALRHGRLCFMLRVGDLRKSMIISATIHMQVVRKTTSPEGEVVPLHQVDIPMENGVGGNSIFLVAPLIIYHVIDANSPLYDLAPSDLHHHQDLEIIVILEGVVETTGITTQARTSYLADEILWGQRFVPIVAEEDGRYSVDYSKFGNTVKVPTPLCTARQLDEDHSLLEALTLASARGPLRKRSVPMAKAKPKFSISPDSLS
Chain of Sulfonylurea receptors; K-ATP channels (Homo sapiens) (Q15842 whole entry, looked up): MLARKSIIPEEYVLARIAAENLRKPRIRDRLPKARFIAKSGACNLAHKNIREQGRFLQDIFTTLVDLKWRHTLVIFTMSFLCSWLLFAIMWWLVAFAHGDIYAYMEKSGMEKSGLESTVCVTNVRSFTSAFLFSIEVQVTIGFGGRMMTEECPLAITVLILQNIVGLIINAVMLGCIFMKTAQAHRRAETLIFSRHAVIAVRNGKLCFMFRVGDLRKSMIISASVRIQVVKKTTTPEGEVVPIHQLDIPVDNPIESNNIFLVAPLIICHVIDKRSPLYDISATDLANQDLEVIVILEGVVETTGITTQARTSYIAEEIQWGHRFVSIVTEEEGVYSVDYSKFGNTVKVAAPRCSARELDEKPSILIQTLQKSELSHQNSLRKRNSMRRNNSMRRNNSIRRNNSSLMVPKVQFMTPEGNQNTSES

Chain of D(2) dopamine receptor (Rattus norvegicus) (P61169 whole entry): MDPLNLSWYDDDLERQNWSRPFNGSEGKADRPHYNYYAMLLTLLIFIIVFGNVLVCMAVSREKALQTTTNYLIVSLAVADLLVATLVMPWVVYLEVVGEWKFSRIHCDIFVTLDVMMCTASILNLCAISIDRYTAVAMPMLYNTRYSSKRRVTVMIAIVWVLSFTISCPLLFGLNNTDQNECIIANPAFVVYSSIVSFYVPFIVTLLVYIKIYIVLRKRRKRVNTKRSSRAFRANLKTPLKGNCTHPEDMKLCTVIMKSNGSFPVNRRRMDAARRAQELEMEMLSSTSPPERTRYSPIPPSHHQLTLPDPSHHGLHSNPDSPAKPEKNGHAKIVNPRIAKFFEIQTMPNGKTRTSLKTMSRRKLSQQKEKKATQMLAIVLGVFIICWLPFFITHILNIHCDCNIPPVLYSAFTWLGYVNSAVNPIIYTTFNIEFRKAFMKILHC
Chain of Sodium-dependent serotonin transporter (Homo sapiens) (P31645 whole entry, looked up): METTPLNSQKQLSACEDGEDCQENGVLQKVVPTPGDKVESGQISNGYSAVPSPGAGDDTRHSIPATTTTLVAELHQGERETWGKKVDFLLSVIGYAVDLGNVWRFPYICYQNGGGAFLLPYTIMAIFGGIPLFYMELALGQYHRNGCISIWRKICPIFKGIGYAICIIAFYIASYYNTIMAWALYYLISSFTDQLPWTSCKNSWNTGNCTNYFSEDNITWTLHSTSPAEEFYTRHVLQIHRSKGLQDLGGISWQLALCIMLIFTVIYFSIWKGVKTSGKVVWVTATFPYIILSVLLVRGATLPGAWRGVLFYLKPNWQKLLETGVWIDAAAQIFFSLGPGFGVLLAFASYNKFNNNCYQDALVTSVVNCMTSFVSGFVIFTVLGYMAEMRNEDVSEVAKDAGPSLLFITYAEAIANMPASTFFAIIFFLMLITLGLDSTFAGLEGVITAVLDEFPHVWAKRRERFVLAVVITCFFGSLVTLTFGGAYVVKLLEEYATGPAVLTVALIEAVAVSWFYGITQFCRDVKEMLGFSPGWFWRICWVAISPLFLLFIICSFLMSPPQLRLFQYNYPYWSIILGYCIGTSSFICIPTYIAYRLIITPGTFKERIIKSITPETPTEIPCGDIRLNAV

SMILES	Activity [1] [%]	Activity [2] [%]	Activity [3] [%]	Activity [4] [%]	Activity [5] [%]	Activity [6] [%]	Ki [7] [nM]	Activity [8] [%]	Activity [9] [%]	Activity [10] [%]	Activity [11] [%]	Activity [12] [%]	Activity [13] [%]	Activity [14] [%]	Activity [15] [%]
c1ccc2c(c1)CCN1CCc3c([nH]c4ccccc34)C21 (configuration not stated)	0	-33	-29	3	-6	0	79	-41	-12	-19	-32	-17	-1	-2	12
COc1cc2c(cc1OC)C1c3[nH]c4ccccc4c3CCN1CC2 (configuration not stated)	6	-14	-17	-1	-9	-4	17	-32	-21	-11	-8	-26	0	9	11
CN1CCc2ccccc2Cc2[nH]c3ccccc3c2CC1	6	-18	-14		0	-3	11		-72		-8	-9	0	-2	10
c1ccc2c3c([nH]c2c1)C1c2[nH]c4ccccc4c2CCN1CC3	0	-52	1	-1	-15	1	76	-52	-25	-51	-45	5	1	2	7
